Test results reported in paper PMC8725320 (Biochimica et biophysica acta. Bioenergetics, 2021).
Several values for one entry are separate records, joined by “and”; a condition that tells them apart may be missing. Equal values may be shown once. Read-outs that look alike come from different tables or passages of the source.

Tests used:
[1] = biological target: adenine nucleotide translocase (ANT); assay: Carboxyatractyloside titration of OxPhos with Easson-Stedman analysis; assay type: biochemical; settings: read-out: CAT-ANT Kd; human skeletal muscle mitochondria; Easson-Stedman equation; low [ADP] 6.25 and/or 12.5 μM; n=27
How it was run: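 Human skeletal muscle mitochondria, oxidising glutamate + succinate, were mixed with reaction mix containing 20 μM AP5A, one ADP level (6.25, 12.5 or 25 μM) and one of eight CAT levels (0–5.0 nM). After 5 min for binding, substrate was added to start the reaction. ATP output was followed by luciferase light at 25°C, at least in duplicate. The Easson-Steadman equation gave Kd and ANT concentration.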

[2] = biological target: Adenylate Kinase (Mus musculus, UniProt Q9WTP6); assay type: biochemical
[3] = test system: Creatine Kinase; assay type: biochemical, mouse; settings: 10 mM phosphocreatine, 20 μM AP5A, mean
How it was run: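 Creatine kinase pathway in isolated mouse tissue mitochondria. Started by adding 10 mM phosphocreatine, with 20 μM AP5A to block AK. Run at 25°C in pH 7.0 medium with 100 mM KCl, 50 mM MOPS, 5 mM MgCl2, 10 mM phosphate, D-luciferin and luciferase. ADP at eight concentrations from 0 to 125 μM. Luminescence read each minute over 7–10 min against ATP standard curves; at least duplicate.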

[4] = test system: Oxidative Phosphorylation; assay type: biochemical, mouse
How it was run: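 Mouse liver, kidney, heart and skeletal muscle mitochondria were isolated and diluted in mannitol–sucrose buffer. Run at 25°C in KCl/MOPS medium at pH 7.0 with 5 mM MgCl2, 10 mM phosphate, 20 μM AP5A, luciferin and luciferase. Eight ADP levels from 0 to 125 μM; start with 10 mM glutamate + 10 mM succinate. Luminescence read each minute for 7–10 min against ATP standards; at least duplicate. ADP3− computed from ΣADP.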

[5] = test system: Oxidative Phosphorylation; assay type: biochemical; settings: human skeletal muscle mitochondria, glutamate + succinate, 20 μM AP5A, mean
How it was run: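 Isolated human skeletal muscle mitochondria, diluted in mannitol–sucrose buffer. Firefly luciferase ATP-accumulation assay at 25°C in KCl/MOPS medium at pH 7.0 with 5 mM MgCl2, 10 mM phosphate, glucose, EGTA, DTT and 0.2 g% BSA, plus 20 μM AP5A. ADP at eight levels from 0 to 125 μM (ΣADP). Started with 10 mM glutamate + 10 mM succinate. RLU read per minute over 7–10 min; at least duplicate.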

[6] = test system: Oxidative Phosphorylation; settings: cited from earlier work
[7] = biological target: adenine nucleotide translocase (ANT); settings: read-out: ANT-ADP dissociation constant, KdADP^3−; free ion ADP^3−; cited from earlier work
[8] = test system: Oxidative Phosphorylation; assay: Polarography; assay type: biochemical; settings: mouse skeletal muscle mitochondria, five preparations, creatine kinase clamp, 5 mM ATP, 37°C
How it was run: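 Mouse skeletal muscle mitochondria from five preparations, resuspended in mannitol-sucrose buffer, oxidised 10 mM glutamate + 10 mM succinate at 37°C. O2 consumption was recorded continuously. Steady-state ADP was clamped over a range by varying the phosphocreatine/creatine ratio, with 5 mM ATP and saturating creatine kinase. K0.5 was expressed as total ADP and as ADP3−.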

[9] = mouse skeletal muscle mitochondria
[10] = mouse heart mitochondria, no AP5A, mean
[11] = mouse kidney mitochondria, no AP5A, mean
[12] = mouse skeletal muscle mitochondria, no AP5A, mean
[13] = mouse heart mitochondria, glutamate + succinate, 20 μM AP5A, mean
[14] = mouse kidney mitochondria, glutamate + succinate, 20 μM AP5A, mean
[15] = mouse liver mitochondria, glutamate + succinate, 20 μM AP5A, mean
[16] = mouse skeletal muscle mitochondria, glutamate + succinate, 20 μM AP5A, mean

C=C1[C@@H]2CC[C@H]3[C@]4(C)C[C@H](O[C@@H]5O[C@H](CO)[C@@H](OS(=O)(=O)O)[C@H](OS(=O)(=O)O)[C@H]5OC(=O)CC(C)C)CC(C(=O)O)(C(=O)O)[C@H]4CC[C@]3(C2)[C@H]1O [CAT, Carboxyatractyloside]
Kd [1]: 0.048 ± 0.002 nM

Nc1ncnc2c1ncn2[C@@H]1O[C@H](COP(=O)(O)OP(=O)(O)OP(=O)(O)OP(=O)(O)OP(=O)(O)OC[C@H]2O[C@@H](n3cnc4c(N)ncnc43)[C@H](O)[C@@H]2O)[C@@H](O)[C@H]1O [AP5A, diadenosine pentaphosphate, reference compound]
AK activity in the presence of AP5A ([2]; AP5A present at 20 μM, Figure S-8a, S-8b): not detectable

Nc1ncnc2c1ncn2[C@@H]1O[C@H](COP(=O)(O)OP(=O)(O)O)[C@@H](O)[C@H]1O [ADP]
K0.5ADP, Creatine Kinase, Heart ([3]; mouse heart mitochondria, 25°C, pH 7.0): 24.4 µM | Vmax, Creatine Kinase, Heart ([3]; mouse heart mitochondria): 273.9 nmol ATP min^−1 mg^−1 | nH (Hill exponent), Creatine Kinase, Heart ([3]; mouse heart mitochondria): 1.00 | K0.5ADP, Creatine Kinase, Kidney ([3]; mouse kidney mitochondria, 25°C, pH 7.0): 37.8 µM | Vmax, Creatine Kinase, Kidney ([3]; mouse kidney mitochondria): 28.7 nmol ATP min^−1 mg^−1 | nH (Hill exponent), Creatine Kinase, Kidney ([3]; mouse kidney mitochondria): 1.00 | K0.5ADP, Creatine Kinase, Muscle ([3]; mouse skeletal muscle mitochondria, 25°C, pH 7.0): 36.3 µM | Vmax, Creatine Kinase, Muscle [3, 9]: 944.2 nmol ATP min^−1 mg^−1 | nH (Hill exponent), Creatine Kinase, Muscle [3, 9]: 1.07 | K0.5ADP, Adenylate Kinase, Heart ([2]; mouse heart mitochondria, no AP5A, 25°C, pH 7.0, mean): 54.9 µM | Vmax, Adenylate Kinase, Heart [2, 10]: 30.2 nmol ATP min^−1 mg^−1 | nH (Hill exponent), Adenylate Kinase, Heart [2, 10]: 1.85 | K0.5ADP, Adenylate Kinase, Kidney ([2]; mouse kidney mitochondria, no AP5A, 25°C, pH 7.0, mean): 64.3 µM | Vmax, Adenylate Kinase, Kidney [2, 11]: 102.3 nmol ATP min^−1 mg^−1 | nH (Hill exponent), Adenylate Kinase, Kidney [2, 11]: 1.74 | K0.5ADP, Adenylate Kinase, Liver ([2]; mouse liver mitochondria, no AP5A, 25°C, pH 7.0, mean): 84.0 µM | nH (Hill exponent), Adenylate Kinase, Liver ([2]; mouse liver mitochondria, no AP5A, mean): 1.53 | K0.5ADP, Adenylate Kinase, Muscle ([2]; mouse skeletal muscle mitochondria, no AP5A, 25°C, pH 7.0, mean): 78.0 µM | Vmax, Adenylate Kinase, Muscle [2, 12]: 25.7 nmol ATP min^−1 mg^−1 | nH (Hill exponent), Adenylate Kinase, Muscle [2, 12]: 1.68 | K0.5ADP^3− for OxPhos, heart ([4]; mouse heart mitochondria, free ion ADP^3− calculated from ΣADP): 1.9 μM and ~ 1.9 μM | Vmax, Oxidative Phosphorylation, Heart [4, 13]: 242.4 nmol ATP min^−1 mg^−1 | nH (Hill exponent), Oxidative Phosphorylation, Heart [4, 13]: 1.35 | K0.5ADP^3− for OxPhos, kidney ([4]; mouse kidney mitochondria, free ion ADP^3− calculated from ΣADP): 1.9 μM and ~ 1.9 μM | Vmax, Oxidative Phosphorylation, Kidney [4, 14]: 109.9 nmol ATP min^−1 mg^−1 | nH (Hill exponent), Oxidative Phosphorylation, Kidney [4, 14]: 1.45 | K0.5ADP, Oxidative Phosphorylation, Liver ([4]; mouse liver mitochondria, glutamate + succinate 10 mM + 10 mM, 20 μM AP5A, 25°C, pH 7.0, ΣADP, mean): 22.3 µM | Vmax, Oxidative Phosphorylation, Liver [4, 15]: 59.9 nmol ATP min^−1 mg^−1 | nH (Hill exponent), Oxidative Phosphorylation, Liver [4, 15]: 1.33 | K0.5ADP^3−, Luciferase ([4]; mouse skeletal muscle mitochondria, same five preparations, 25°C, free ion ADP^3−): 1.9 ± 0.1 μM and 1.9 ^* μM | K0.5ADP (ΣADP), Luciferase ([4]; mouse skeletal muscle mitochondria, same five preparations, 25°C, glutamate + succinate): 11.9 ± 0.6 µM and 11.9 µM | K0.5ADP^3− for OxPhos, skeletal muscle ([4]; mouse skeletal muscle mitochondria, free ion ADP^3− calculated from ΣADP): 1.9 μM and ~ 1.9 μM | K0.5ADP, Oxidative Phosphorylation, Muscle ([4]; mouse skeletal muscle mitochondria, glutamate + succinate, 20 μM AP5A, 25°C, pH 7.0, ΣADP, mean): 11.9 µM | Vmax, Oxidative Phosphorylation, Muscle [4, 16]: 553.5 nmol ATP min^−1 mg^−1 | nH (Hill exponent), Oxidative Phosphorylation, Muscle [4, 16]: 1.19 | Vmax [5]: 251.9 nmol/min/mg | nH [5]: 1.16 | K0.5ADP ([5]; ΣADP): 11.1 ± 0.8 µM and 11.1 µM | Hill exponent, nH, in vivo ([6]; in vivo OxPhos vs [ADP], sigmoidal relationship): ~2.0 | OxPhos K0.5ADP in vivo ([6]; intact contracting mammalian skeletal muscle, 31P-MRS): 20 to 40 µM | Kd [7]: ~4000 nM | K0.5ADP^3−, Polarography ([8]; free ion ADP^3−): 4.4 ± 0.4 µM and 4.4 µM | K0.5ADP (ΣADP), Polarography ([8]; glutamate + succinate): 13.1 ± 1.3 µM and 13.1 µM
